Source: ChEMBL document CHEMBL1153551, “Resveratrol modulates phagocytosis of bacteria through an NF-kappaB-dependent gene program” (Antimicrob Agents Chemother, 2008)
Active and inactive are the calls of the source.

How the values were obtained:
RAW264.7 [1] = test: Inhibition of phagocytosis of FITC-conjugated Escherichia coli K12 in mouse RAW264.7 cells using trypan blue staining after 40 mins by flow cytometry; assay type: functional, cell-based
Procedure, shortened: (§1)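 Serum-free THP-1 or RAW264.7 cells were treated 1 h with resveratrol, then incubated 0, 20, 40, 60 or 80 min with heat-killed FITC-E. coli at 1:100 cell:bacterium. Outer fluorescence was quenched with 0.2% trypan blue and cells fixed in 1% paraformaldehyde. Internalized fluorescence was read as flow cytometry MFI; mean and SD of triplicates.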

THP-1 [2] = test: Inhibition of phagocytosis of FITC-conjugated Escherichia coli K12 in human THP1 cells using trypan blue staining after 60 mins by flow cytometry; assay type: functional, cell-based; procedure, shortened: as §1
RAW264.7 [3] = test: Inhibition of phagocytosis of FITC-conjugated Escherichia coli K12 in mouse RAW264.7 cells using trypan blue staining after 20 mins by flow cytometry; assay type: functional, cell-based; procedure, shortened: as §1
THP-1 [4] = test: Inhibition of FSL-1-induced increase in phagocytosis of FITC-conjugated Escherichia coli K12 in human THP1 cells assessed as reduction in number of phagocytosing bacteria to total number of cells after 1 hr by CLSM; assay type: functional, cell-based
Procedure, shortened: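 THP-1 cells (1 × 10⁶/ml) were held 24 h with or without 100 nM FSL-1, washed, then given 100 μM resveratrol or 0.1% DMSO for 1 h. Heat-killed FITC-E. coli (1:100) was added for 1 h, cells were stained with concanavalin A, fixed in 3% paraformaldehyde and imaged by confocal microscopy. Readouts: particles per cell among 3,500 cells; % cells with bacteria per field (>100 cells), 25 fields.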

RAW264.7 [5] = test: Inhibition of phagocytosis of FITC-conjugated Escherichia coli K12 in mouse RAW264.7 cells assessed as reduction in ratio of number of bacterial cells to phagocytes using trypan blue staining by flow cytometry; assay type: functional, cell-based
Procedure, shortened: (§2)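 THP-1 or RAW264.7 cells received resveratrol for 1 h serum-free, then a range of doses of heat-killed FITC-E. coli or FITC-S. aureus. Trypan blue (0.2%) quenched bound bacteria and 1% paraformaldehyde fixed the cells. Flow cytometry MFI of internalized bacteria was plotted against bacterial dose; triplicates.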

THP-1 [6] = test: Inhibition of phagocytosis of FITC-conjugated Staphylococcus aureus 209P in human THP1 cells assessed as reduction in ratio of number of bacterial cells to phagocytes using trypan blue staining by flow cytometry; assay type: functional, cell-based; procedure, shortened: as §2
HEK293 [7] = test: Inhibition of phagocytosis of heat killed FITC-conjugated Staphylococcus aureus 209P in HEK293 at 100 uM after 1 hr; assay type: functional, cell-based; conditions: Homo sapiens
Procedure, shortened: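 293/DC-SIGN cells (5 × 10⁵/ml) were plated the day before, washed and treated 1 h with resveratrol. Heat-killed FITC-E. coli or S. aureus were added for 1 h at various cell:bacterium ratios. Trypan blue (0.2%) quenched surface fluorescence and 1% paraformaldehyde fixed the cells. Flow cytometry MFI, triplicates.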

HEK293 [8] = test: Inhibition of heat killed Escherichia coli K12-induced nuclear translocation of p65 element of NF-kappaB in HEK293 cells expressing TLR2 at 100 uM pretreated for 1 hr before 6 hrs heat killed bacterial stimulation by immunostaining method; assay type: cell-based; conditions: Homo sapiens
Procedure, shortened: (§3)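 293/TLR2 cells on poly-L-lysine coverslips were given 100 μM resveratrol or 0.1% DMSO for 1 h, then heat-killed E. coli or S. aureus (1:100) for 6 h. Cells were fixed in methanol at −20°C for 5 min and stained with rabbit anti-p65 pAb (1 μg/ml, 45 min RT), then Alexa 594 anti-rabbit IgG. Nuclear p65 was viewed by confocal microscopy.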

RAW264.7 [9] = test: Inhibition of FSL-1-induced increase in phagocytosis of FITC-conjugated Staphylococcus aureus 209P in mouse RAW264.7 cells using trypan blue staining after 20 mins by flow cytometry; assay type: functional, cell-based
Procedure, shortened: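 THP-1 or RAW264.7 cells (1 × 10⁶/ml) were pretreated 24 h with FSL-1 (0, 1, 10, 100 nM), washed, then given resveratrol (10, 50, 100 μM) for 1 h serum-free. Heat-killed FITC-E. coli (1:10) or FITC-S. aureus (1:100) followed. Surface fluorescence was quenched with 0.2% trypan blue and cells fixed in 1% paraformaldehyde. Flow cytometry mean fluorescence intensity, triplicates.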

RAW264.7 [10] = test: Inhibition of phagocytosis of FITC-conjugated Staphylococcus aureus 209P in mouse RAW264.7 cells using trypan blue staining after 60 mins by flow cytometry; assay type: functional, cell-based
RAW264.7 [11] = test: Inhibition of phagocytosis of FITC-conjugated Escherichia coli K12 in mouse RAW264.7 cells using trypan blue staining after 80 mins by flow cytometry; assay type: functional, cell-based; procedure, shortened: as §1
HEK293 [12] = test: Inhibition of heat killed Staphylococcus aureus 209P-induced nuclear translocation of p65 element of NF-kappaB in HEK293 cells expressing TLR2 at 100 uM pretreated for 1 hr before 6 hrs heat killed bacterial stimulation by immunostaining method; assay type: cell-based; conditions: Homo sapiens; procedure, shortened: as §3
THP-1 [13] = test: Inhibition of phagocytosis of FITC-conjugated Staphylococcus aureus 209P in human THP1 cells using trypan blue staining after 40 mins by flow cytometry; assay type: functional, cell-based
RAW264.7 [14] = test: Inhibition of heat killed Staphylococcus aureus 209P-induced TNF alpha production in mouse RAW264.7 cells at 1 to 100 uM after 6 hrs by ELISA; assay type: functional, cell-based
Procedure, shortened: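 THP-1 or RAW264.7 cells (1 × 10⁶/well, 16 h) were washed and pretreated 1 h with resveratrol. Serum-free stimulation with heat-killed E. coli or S. aureus at 1:100 followed for 0, 2, 4 or 6 h. TNF-α in supernatants (400 × g spin) was measured by ELISA: human kit for THP-1, mouse kit for RAW264.7. Triplicates.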

THP-1 [15] = test: Inhibition of phagocytosis of FITC-conjugated Escherichia coli K12 in human THP1 cells using trypan blue staining after 40 mins by flow cytometry; assay type: functional, cell-based; procedure, shortened: as §1
THP-1 [16] = test: Inhibition of phagocytosis of FITC-conjugated Staphylococcus aureus 209P in human THP1 cells using trypan blue staining after 60 mins by flow cytometry; assay type: functional, cell-based
HEK293 [17] = test: Inhibition of heat killed Escherichia coli K12-induced NF-kappaB activation in HEK293 cells expressing TLR2 pretreated for 1 hr before 6 hrs heat killed bacterial stimulation by luciferase reporter gene assay; assay type: cell-based; conditions: Homo sapiens
Procedure, shortened: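 293/TLR2 cells (1 × 10⁵/well) were transfected with 50 ng pNF-κB-Luc, 5 ng pRL-TK and 445 ng pcDNA3. After 24 h they were pretreated 1 h with resveratrol, then stimulated 6 h serum-free with FSL-1 (1, 10, 100 nM) or heat-killed E. coli or S. aureus (1:1, 1:10, 1:100). Dual luciferase readout, triplicates.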

RAW264.7 [18] = test: Inhibition of phagocytosis of FITC-conjugated Staphylococcus aureus 209P in mouse RAW264.7 cells using trypan blue staining after 80 mins by flow cytometry; assay type: functional, cell-based
THP-1 [19] = test: Inhibition of phagocytosis of FITC-conjugated Escherichia coli K12 in human THP1 cells assessed as reduction in ratio of number of bacterial cells to phagocytes using trypan blue staining by flow cytometry; assay type: functional, cell-based; procedure, shortened: as §2
RAW264.7 [20] = test: Inhibition of phagocytosis of FITC-conjugated Staphylococcus aureus 209P in mouse RAW264.7 cells using trypan blue staining after 20 mins by flow cytometry; assay type: functional, cell-based
THP-1 [21] = test: Inhibition of phagocytosis of FITC-conjugated Escherichia coli K12 in human THP1 cells using trypan blue staining after 80 mins by flow cytometry; assay type: functional, cell-based; procedure, shortened: as §1

Measured: Activity

Oc1ccc(/C=C/c2cc(O)cc(O)c2)cc1
active: RAW264.7 [1] Dose-dependent effect | THP-1 [2] Dose-dependent effect | RAW264.7 [3] Dose-dependent effect | THP-1 [4] | RAW264.7 [5] | THP-1 [6] | HEK293 [7] Dose-dependent effect | HEK293 [8] | RAW264.7 [9] Dose-dependent effect | RAW264.7 [10] Dose-dependent effect | RAW264.7 [11] Dose-dependent effect | HEK293 [12] | THP-1 [13] Dose-dependent effect | RAW264.7 [14] | THP-1 [15] Dose-dependent effect | THP-1 [16] Dose-dependent effect | HEK293 [17] | RAW264.7 [18] Dose-dependent effect | THP-1 [19] | RAW264.7 [20] Dose-dependent effect | THP-1 [21] Dose-dependent effect
